This is a sample that favours compounds with a hit; in the whole collection about 3.8% have one here.
Kir21 block: Kir2.1 (mouse) channel inhibition; HEK293-Kir2.1, FluxOR thallium flux fluorescence; active compounds read low; B-score at 10 µM; 310,000 compounds, 0.85% hits; AID 1672;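 active = fluorescence ratio B-score at or below minus 3 SD of library scores, with starting-brightness B-score within 2 SD, cut at about -4.2 in these data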;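 also: channel flux triggered by added potassium and thallium sulfate stimulus; B-score of peak minus minimum fluorescence over baseline after thallium stimulus; more negative B-score means stronger Kir2.1 block with less thallium influx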
hERG rescue: shields human hERG channel from block by proarrhythmic agents. CHO-hERG, FluxOR thallium flux, dofetilide IC70 present. activation (rescue from dofetilide block), less the hit threshold, % at 10 µM. 310,000 compounds, 0.51% hits;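 active = activation above the mean of controls blocked by dofetilide plus 5 SD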;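 also: thallium influx through hERG after potassium depolarization seen as dye fluorescence rise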
KCNQ1 act: potentiates or activates the human KCNQ1 potassium channel; P51787; CHO-K1 KCNQ1, thallium flux FluxOR fluorescence; active compounds read high; B-score at 10 µM; 310,000 compounds, 0.35% hits; AID 2648;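 active = fluorescence ratio B-score, a plate-corrected score, at least three library SD, with initial intensity B-score within 5 SD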
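assay system = KCNQ1-transfected CHO-K1 cells | medium = assay buffer with matched DMSO | probe or stimulus = depolarizing K+/Tl+ stimulus, K2SO4 and Tl2SO4 each 12.5 mM in 5x stock | dosing = single dose | incubation = dye 90 min, compound 20 min, room temperature | detection = kinetic FluxOR fluorescence, 10 s baseline plus 110 s post-stimulus | evaluation = ratio B score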
KCNK3 block: human KCNK3 channel inhibition, primary screen; B-score at 10 µM; CHO-KCNK3 thallium flux, FluxOR fluorescence; active compounds read low; 340,000 compounds, 0.84% hits; O14649; AID 602410;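 active = B-score under library mean minus 4 SD, starting fluorescence ratio at most library mean plus 5 SD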;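 also: more negative B-score means stronger inhibition of thallium flux through KCNK3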
KCNK9 block: inhibitors of human KCNK9 two-pore domain potassium channel | 310,000 compounds, 1.2% hits | Q9NPC2 | HEK293 KCNK9, FluxOR thallium flux fluorescence; active compounds read low | B-score at 10 µM | AID 488922;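 active = ratio B-score over 3 SD below the library mean, with starting fluorescence within 5 SD of its mean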;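 also: negative B-score means less thallium flux so channel inhibition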
Target sequence (Q9NPC2 whole entry, looked up, the tested form may be a part): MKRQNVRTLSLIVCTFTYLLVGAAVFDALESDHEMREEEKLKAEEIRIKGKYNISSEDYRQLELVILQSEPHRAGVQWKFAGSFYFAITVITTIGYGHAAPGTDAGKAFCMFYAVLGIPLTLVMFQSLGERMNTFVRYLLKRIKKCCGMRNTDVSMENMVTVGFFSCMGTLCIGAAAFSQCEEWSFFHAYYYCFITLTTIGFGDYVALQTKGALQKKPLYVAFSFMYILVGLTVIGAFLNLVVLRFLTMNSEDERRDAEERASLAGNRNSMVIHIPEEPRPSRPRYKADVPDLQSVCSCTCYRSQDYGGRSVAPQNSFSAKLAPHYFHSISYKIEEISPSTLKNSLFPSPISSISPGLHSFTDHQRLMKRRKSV
KCNQ1 inh: inhibitors of human KCNQ1 potassium channel; 310,000 compounds, 1.3% hits; P51787; CHO-K1 KCNQ1, FluxOR thallium flux fluorescence; active compounds read high; B-score at 10 µM; AID 2642;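 active = compounds whose thallium flux B-score, printed positive for inhibition, exceeds three library SD while starting fluorescence stays within three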;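 also: channel opened by potassium depolarization with thallium stimulus after 20 min compound exposure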
KCNK9 inh conf: confirmation of human KCNK9 potassium channel inhibitors; shares compounds with KCNK9 block; HEK293 KCNK9 cells, FluxOR thallium flux fluorescence; inhibition, % at 10 µM; 4,900 compounds, 43% hits;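 active = thallium signal inhibited by more than 5 SD of the compound-free buffer control wells, on both duplicate plates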
Kir21 sel: mouse Kir2.1 off-target activity of KCNK9 modulators. inhibition, % at 10 µM. shares compounds with KCNK9 block. Kir2.1 cells, FluxOR thallium flux fluorescence. 4,900 compounds, 4% hits;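 active = thallium signal drop more than 5 SD beyond the mean of the no-compound control wells, seen in both duplicate plates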;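 also: signal is fluorescence rise after thallium addition divided by baseline fluorescence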
KCNK9 uninduced: second check of KCNK9 modulator effects in non-induced HEK293 cells. shares compounds with KCNK9 block. FluxOR thallium flux. inhibition, % at 10 µM. 4,900 compounds, 40% hits. AID 492997;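 active = thallium signal drop beyond 5 SD of the untreated control mean, on both duplicate plates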
Of the large screens only hits and unclear results are named; the others gave an inactive call (follow-up assays come after a bar, where shown).

CCOC(=O)COc1nc(-c2ccco2)cc(-c2ccco2)c1C#N	KCNK9 block -10 | KCNK9 inh conf 67% | Kir21 sel inactive | KCNK9 uninduced 36%
CC(=O)c1cccc(NC(=O)CCc2nnc3ccc(N4CCOCC4)nn23)c1	none
Cc1c2c(nc3ccccc13)CC(C)(C)CC2=O	none
CCOc1ccc(CC(=O)OCn2nnc3ccccc3c2=O)cc1	none
CN1C(=O)/C(=C/c2ccc(OCc3ccccc3F)cc2)NC1=S	none
C=C(C)Cn1c(CCNC(=O)C(C)C)nc2ccccc21	none | KCNK9 inh conf inactive | Kir21 sel inactive | KCNK9 uninduced inactive
CCCc1ccc(Oc2c(-c3ccc(O)c(C)c3O)n[nH]c2C)cc1	none
c1cnc2ccc(C(c3nnnn3C3CCCC3)N3CCN(c4nc5ccccc5s4)CC3)cc2c1 (stereo not drawn)	KCNK3 block -9.1, KCNK9 block -9.16 | KCNK9 inh conf inactive | Kir21 sel inactive | KCNK9 uninduced 40.0%
CC1(C)CC(C(CCN(Cc2ccccc2)C(=O)c2ccco2)c2ccc(F)cc2)CCO1 (stereo not drawn)	KCNK9 block -10.4 | KCNK9 inh conf 67.0% | Kir21 sel inactive | KCNK9 uninduced 49.5%
CNC[C@H](Cc1ccccc1)NC[C@@H](Cc1cccc2ccccc12)NCCc1ccc(C)cc1	Kir21 block -10, KCNK9 block -9.5, KCNQ1 inh 11 | KCNK9 inh conf 70% | Kir21 sel 76% | KCNK9 uninduced 58%
COc1ccc(C2Nc3cc(OC)ccc3-n3cccc32)cc1 (stereo not drawn)	none | KCNK9 inh conf inactive | Kir21 sel inactive | KCNK9 uninduced inactive
COc1cccc(CN(C(=O)c2cccs2)C2CCS(=O)(=O)C2)c1 (stereo not drawn)	none
COc1ccc(/C=N/NC(=O)c2csc(-n3nc(C)cc3C(F)(F)F)n2)cc1	KCNK9 block -10 | KCNK9 inh conf inactive | Kir21 sel inactive | KCNK9 uninduced 26%
CN(C)c1nc(SCc2ccccc2Cl)nc2c1CCCC2	none
COC(=O)C1=C(N)Oc2cc(C)n(Cc3ccco3)c(=O)c2C1c1cccc(Cl)c1 (stereo not drawn)	KCNK9 block -13 | KCNK9 inh conf 46% | Kir21 sel inactive | KCNK9 uninduced 45%
CCCCSc1nnc(-c2ccccc2)c2ccccc12	KCNK9 block -14.7 | KCNK9 inh conf 38.0% | Kir21 sel inactive | KCNK9 uninduced 42.5%
CCc1ccc(OCCCCN(C)Cc2ccccc2)cc1	Kir21 block -6.11 | KCNK9 inh conf inactive | Kir21 sel inactive | KCNK9 uninduced inactive
COc1ccccc1N1N=C(C(=O)c2ccccc2)C2C(=O)N(c3ccc(Br)cc3)C(=O)C21 (stereo not drawn)	none
Cc1ccc2cccc(N=Cc3c(C)[nH]n(-c4ccccc4)c3=O)c2n1	KCNK9 block -10 | KCNK9 inh conf 47.0% | Kir21 sel inactive | KCNK9 uninduced inactive
COc1ccc(N2CCN(S(=O)(=O)c3c(C)nc4sccn4c3=O)CC2)cc1	none
CCOC(=O)c1cccnc1SCC(=O)N(CC)c1cccc(C)c1	none | KCNK9 inh conf inactive | Kir21 sel inactive | KCNK9 uninduced inactive
O=S(=O)(O)c1ccc(N=Nc2ccccc2)cc1	none
C/C=C1\COC(C(=O)NCc2ccccc2)(C(F)(F)F)C=C1C=C1CCCCC1 (stereo not drawn)	KCNQ1 inh 7 | KCNK9 inh conf inactive | Kir21 sel inactive | KCNK9 uninduced inactive
O=C(NCc1ccco1)c1cc(S(=O)(=O)N2CCCc3ccccc32)ccc1Cl	none | KCNK9 inh conf inactive | Kir21 sel inactive | KCNK9 uninduced inactive
COC1CCCCC1Nc1cccc(SC)c1 (stereo not drawn)	none | KCNK9 inh conf inactive | Kir21 sel inactive | KCNK9 uninduced inactive
